Laboratory results: ChEMBL document CHEMBL1140586, “Design and synthesis of a functionally selective D3 agonist and its in vivo delivery via the intranasal route” (Bioorg Med Chem Lett, 2007)
Calls of active or inactive are those of the source. No cut-off for these calls is given here.

What was measured:
[1] = target: D(3) dopamine receptor (Homo sapiens, UniProt P35462); test: Agonist activity at human recombinant dopamine D3 receptor expressed in CHO cells assessed as inhibition of forskolin-stimulated cAMP accumulation; type: functional, cell-based
[2] = Clearance in human; type: ADME, organism-based; conditions: in vivo
[3] = target: D(2) dopamine receptor (Homo sapiens, UniProt P14416); test: Agonist activity at human recombinant dopamine D2 receptor expressed in rat pituitary cells assessed as inhibition of forskolin-stimulated cAMP accumulation; type: functional, cell-based, Pituitary gland cell
[4] = Intranasal bioavailability in rat at 2 mg/kg; type: ADME, organism-based; conditions: in vivo, inhaled or intranasal
Summary of the method: (§1)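 Rat study: compound freshly prepared in saline. An intravenous reference dose of 1 mg/kg was given as a bolus. Intranasal doses of 0.5 and 2 mg/kg were given as 20 µl into one nostril by pipette.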

[5] = target: T1, 5-hydroxytryptamine receptor 1A (Homo sapiens) (UniProt P08908); test: Binding affinity to human 5HT1A receptor at 100 nM
T1 sequence (whole entry): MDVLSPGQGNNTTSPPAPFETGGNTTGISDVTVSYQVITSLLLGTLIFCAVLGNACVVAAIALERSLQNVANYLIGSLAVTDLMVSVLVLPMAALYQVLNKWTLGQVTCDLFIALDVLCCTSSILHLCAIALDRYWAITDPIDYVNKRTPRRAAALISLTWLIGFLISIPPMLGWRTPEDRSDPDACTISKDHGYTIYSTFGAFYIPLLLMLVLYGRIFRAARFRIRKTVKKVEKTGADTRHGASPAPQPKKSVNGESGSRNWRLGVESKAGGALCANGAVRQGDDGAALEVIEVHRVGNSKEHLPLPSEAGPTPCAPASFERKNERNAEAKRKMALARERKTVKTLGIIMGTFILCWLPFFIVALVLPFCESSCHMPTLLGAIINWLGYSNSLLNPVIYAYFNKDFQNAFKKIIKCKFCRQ
Summary of the method: (§2)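 Single-concentration binding screen in the Cerep wide ligand profile panel at the human 5HT1A receptor. Read-out is percent binding activity at each test concentration.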

[6] = Stability in human hepatocytes; type: ADME, cell-based, Liver, Hepatocyte
Summary of the method: (§3)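 Rat, dog and human hepatocyte incubations; read-out was the disappearance half-life of parent compound, in minutes.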

[7] = target: Voltage-gated inwardly rectifying potassium channel KCNH2 (Homo sapiens, UniProt Q12809); test: Displacement of dofetilide from hERG
[8] = test system: Canis familiaris; test: Toxicity in sc dog assessed as nausea upto […]; type: organism-based, Canis lupus familiaris; conditions: in vivo
[9] = Solubility of the compound; type: physicochemical
[10] = Stability in dog hepatocytes; type: ADME, cell-based, Liver, Hepatocyte; summary of the method: as §3
[11] = target: T2, Muscarinic acetylcholine receptor M1 (Homo sapiens, UniProt P11229); test: Binding affinity to human muscarinic M1 receptor
T2 sequence (P11229 whole entry): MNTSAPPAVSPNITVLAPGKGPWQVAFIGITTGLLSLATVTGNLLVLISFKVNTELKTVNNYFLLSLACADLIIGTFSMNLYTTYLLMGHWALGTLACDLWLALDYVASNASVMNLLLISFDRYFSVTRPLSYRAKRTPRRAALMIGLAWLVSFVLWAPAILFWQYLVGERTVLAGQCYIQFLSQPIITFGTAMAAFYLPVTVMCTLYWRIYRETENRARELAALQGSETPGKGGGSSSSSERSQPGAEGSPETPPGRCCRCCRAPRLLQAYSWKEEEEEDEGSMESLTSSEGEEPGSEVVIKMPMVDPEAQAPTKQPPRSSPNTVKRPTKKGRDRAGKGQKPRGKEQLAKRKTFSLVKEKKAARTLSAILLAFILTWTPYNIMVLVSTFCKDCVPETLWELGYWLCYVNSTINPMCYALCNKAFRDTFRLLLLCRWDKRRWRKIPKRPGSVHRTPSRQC

[12] = target: T1, 5-hydroxytryptamine receptor 1A (Homo sapiens); test: Agonist activity at human recombinant 5HT1A at 1 uM; type: functional
[13] = Tmax in rat at 2 mg/kg administered by intranasal route; type: ADME, organism-based; design: dose 2 mg/kg; conditions: in vivo, inhaled or intranasal; summary of the method: as §1
[14] = Dissociation constant, pKa of the compound; type: physicochemical
[15] = target: T1, 5-hydroxytryptamine receptor 1A (Homo sapiens); test: Binding affinity to human 5HT1A receptor at 10 uM; summary of the method: as §2
[16] = Distribution coefficient, log D at pH 7.4; type: physicochemical; conditions: octanol/water
[17] = Protein binding in rat plasma; type: ADME, cell-free; conditions: read-out: PB (converted)
[18] = target: D(1A) dopamine receptor (Homo sapiens, UniProt P21728); test: Binding affinity to dopamine D1 receptor
Summary of the method: (§4)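 Broad commercial ligand-binding panel profiling, including dopamine D1 and D5 receptors; reported as IC50.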

[19] = target: 5-hydroxytryptamine receptor 2A (Rattus norvegicus, UniProt P14842); test: Binding affinity to rat 5HT2A receptor
[20] = Intranasal bioavailability in dog at 0.3 mg/kg; type: ADME, organism-based, Canis lupus familiaris; conditions: in vivo, inhaled or intranasal
Summary of the method: (§5)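 Dogs, male (n = 2) and female (n = 2). Compound freshly prepared in saline. The intravenous reference was a 10-min infusion at 3 ml/kg/h of a 0.2 mg/ml solution, giving a final dose of 0.1 mg/kg. Intranasal doses of 0.1 and 0.3 mg/kg were given as 100 µl into one nostril by spray device.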

[21] = target: T3, Alpha-2A adrenergic receptor (Homo sapiens, UniProt P08913); test: Binding affinity to human alpha-2A adrenergic receptor
T3 sequence (P08913 whole entry): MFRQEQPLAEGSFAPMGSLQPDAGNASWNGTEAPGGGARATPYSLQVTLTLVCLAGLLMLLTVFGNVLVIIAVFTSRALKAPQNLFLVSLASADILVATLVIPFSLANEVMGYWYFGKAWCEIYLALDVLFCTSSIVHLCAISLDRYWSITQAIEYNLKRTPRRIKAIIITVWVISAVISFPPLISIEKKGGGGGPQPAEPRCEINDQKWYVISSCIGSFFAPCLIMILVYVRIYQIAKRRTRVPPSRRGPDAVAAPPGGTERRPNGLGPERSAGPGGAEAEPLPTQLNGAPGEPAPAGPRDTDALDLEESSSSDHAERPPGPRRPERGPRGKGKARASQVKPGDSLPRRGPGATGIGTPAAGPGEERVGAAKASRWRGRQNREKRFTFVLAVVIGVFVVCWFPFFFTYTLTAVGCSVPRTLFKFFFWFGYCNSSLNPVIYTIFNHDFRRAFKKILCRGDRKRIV

[22] = Protein binding in human plasma; type: ADME, cell-free; conditions: read-out: PB (converted)
[23] = Tmax in dog at 0.3 mg/kg; type: ADME, organism-based, Canis lupus familiaris; design: dose 0.3 mg/kg; conditions: in vivo; summary of the method: as §5
[24] = test system: Canis familiaris; test: Effect on male erectile dysfunction in sc dosed dog; type: functional, Canis lupus familiaris
Summary of the method: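 Animal models of male erectile dysfunction, with multiple subcutaneous dosing; ED50 expressed as free drug concentration.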

[25] = target: T4, 5-hydroxytryptamine receptor 1A (Homo sapiens, UniProt P08908); test: Antagonist activity at human recombinant 5HT1A receptor; type: functional
T4 sequence (P08908 whole entry): T1 sequence (whole entry)

[26] = test system: Canis familiaris; test: Toxicity in sc dog assessed as emesis upto […]; type: organism-based, Canis lupus familiaris; conditions: in vivo
[27] = Half life in rat at 2 mg/kg administered by intranasal route; type: ADME, organism-based; design: dose 2 mg/kg; conditions: in vivo, inhaled or intranasal; summary of the method: as §1
[28] = test system: Canis familiaris; test: Toxicity in sc dog assessed as hypotensive effects upto […]; type: organism-based, Canis lupus familiaris; conditions: in vivo
[29] = Stability in rat hepatocytes; type: ADME, cell-based, Liver, Hepatocyte; summary of the method: as §3
[30] = Apparent permeability across Caco-2 cells at 1 uM; type: ADME, cell-based; conditions: human
[31] = Half life in dog at 0.3 mg/kg; type: ADME, organism-based, Canis lupus familiaris; design: dose 0.3 mg/kg; conditions: in vivo; summary of the method: as §5
[32] = target: T5, Alpha-1A adrenergic receptor (Rattus norvegicus, UniProt P43140); test: Binding affinity to rat alpha-1A adrenergic receptor
T5 sequence (P43140 whole entry): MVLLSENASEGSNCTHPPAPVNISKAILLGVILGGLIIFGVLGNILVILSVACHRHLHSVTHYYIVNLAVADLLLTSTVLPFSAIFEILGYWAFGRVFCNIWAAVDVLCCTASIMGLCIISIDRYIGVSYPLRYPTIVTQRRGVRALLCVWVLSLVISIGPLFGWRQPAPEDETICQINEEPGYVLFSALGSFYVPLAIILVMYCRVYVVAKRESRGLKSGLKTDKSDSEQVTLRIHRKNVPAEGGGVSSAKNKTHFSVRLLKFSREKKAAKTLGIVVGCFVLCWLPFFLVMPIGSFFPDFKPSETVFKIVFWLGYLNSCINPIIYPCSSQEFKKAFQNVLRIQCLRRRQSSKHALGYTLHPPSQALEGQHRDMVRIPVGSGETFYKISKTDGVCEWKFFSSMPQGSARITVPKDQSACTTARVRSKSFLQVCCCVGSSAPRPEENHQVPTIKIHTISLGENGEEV

[33] = target: D(1B) dopamine receptor (Homo sapiens, UniProt P21918); test: Binding affinity to dopamine D5 receptor; summary of the method: as §4
[34] = target: Histamine H1 receptor (Homo sapiens, UniProt P35367); test: Binding affinity to human histamine H1 receptor
[35] = Protein binding in dog plasma; type: ADME, cell-free, Canis lupus familiaris; conditions: read-out: PB (converted)

Chain of D(3) dopamine receptor (P35462 whole entry): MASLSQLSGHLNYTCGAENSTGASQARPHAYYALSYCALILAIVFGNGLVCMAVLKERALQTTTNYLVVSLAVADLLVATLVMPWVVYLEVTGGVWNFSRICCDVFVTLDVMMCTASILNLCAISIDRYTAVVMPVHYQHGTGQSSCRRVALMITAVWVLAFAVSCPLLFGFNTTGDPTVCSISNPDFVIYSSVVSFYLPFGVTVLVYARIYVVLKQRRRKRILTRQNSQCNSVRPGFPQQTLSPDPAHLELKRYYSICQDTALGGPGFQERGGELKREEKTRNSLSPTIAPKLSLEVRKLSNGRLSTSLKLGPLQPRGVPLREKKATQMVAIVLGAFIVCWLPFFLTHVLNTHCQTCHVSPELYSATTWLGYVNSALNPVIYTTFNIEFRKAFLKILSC
Chain of D(2) dopamine receptor (P14416 whole entry): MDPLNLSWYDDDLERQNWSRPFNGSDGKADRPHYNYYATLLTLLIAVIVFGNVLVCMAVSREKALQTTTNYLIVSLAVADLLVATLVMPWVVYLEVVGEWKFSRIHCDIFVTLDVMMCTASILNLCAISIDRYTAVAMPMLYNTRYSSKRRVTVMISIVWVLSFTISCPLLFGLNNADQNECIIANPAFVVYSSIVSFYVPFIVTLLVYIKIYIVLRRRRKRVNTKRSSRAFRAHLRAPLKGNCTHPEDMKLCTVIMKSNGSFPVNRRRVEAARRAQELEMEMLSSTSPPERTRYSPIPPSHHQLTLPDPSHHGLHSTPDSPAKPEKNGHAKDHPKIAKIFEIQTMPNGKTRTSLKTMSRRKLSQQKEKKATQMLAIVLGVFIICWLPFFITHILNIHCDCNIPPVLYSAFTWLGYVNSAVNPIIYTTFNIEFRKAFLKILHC
Chain of D(1B) dopamine receptor (P21918 whole entry): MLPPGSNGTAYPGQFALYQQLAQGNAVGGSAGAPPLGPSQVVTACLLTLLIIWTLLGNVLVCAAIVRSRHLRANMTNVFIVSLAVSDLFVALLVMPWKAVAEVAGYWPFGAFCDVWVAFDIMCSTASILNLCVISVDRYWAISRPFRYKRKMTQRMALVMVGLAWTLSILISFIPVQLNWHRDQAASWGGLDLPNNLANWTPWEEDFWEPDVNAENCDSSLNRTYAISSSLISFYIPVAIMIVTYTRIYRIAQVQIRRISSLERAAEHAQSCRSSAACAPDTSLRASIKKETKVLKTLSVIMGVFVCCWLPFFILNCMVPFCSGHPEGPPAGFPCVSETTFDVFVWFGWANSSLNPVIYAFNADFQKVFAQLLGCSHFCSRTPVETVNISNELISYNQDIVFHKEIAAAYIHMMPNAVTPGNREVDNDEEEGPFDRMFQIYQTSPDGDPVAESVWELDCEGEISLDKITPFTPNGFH
Chain of D(1A) dopamine receptor (P21728 whole entry): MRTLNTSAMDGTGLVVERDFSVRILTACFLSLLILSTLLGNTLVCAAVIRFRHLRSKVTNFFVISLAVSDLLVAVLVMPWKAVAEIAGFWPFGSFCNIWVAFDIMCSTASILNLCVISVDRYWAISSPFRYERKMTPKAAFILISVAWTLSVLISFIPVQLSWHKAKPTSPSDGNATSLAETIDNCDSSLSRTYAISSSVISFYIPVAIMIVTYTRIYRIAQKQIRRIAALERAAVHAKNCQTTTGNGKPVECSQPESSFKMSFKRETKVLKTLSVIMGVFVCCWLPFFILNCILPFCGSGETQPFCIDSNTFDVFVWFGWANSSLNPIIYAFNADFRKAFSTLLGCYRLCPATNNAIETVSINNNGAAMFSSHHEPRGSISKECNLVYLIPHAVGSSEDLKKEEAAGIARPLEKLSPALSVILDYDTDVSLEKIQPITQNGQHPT
Chain of 5-hydroxytryptamine receptor 2A (P14842 whole entry): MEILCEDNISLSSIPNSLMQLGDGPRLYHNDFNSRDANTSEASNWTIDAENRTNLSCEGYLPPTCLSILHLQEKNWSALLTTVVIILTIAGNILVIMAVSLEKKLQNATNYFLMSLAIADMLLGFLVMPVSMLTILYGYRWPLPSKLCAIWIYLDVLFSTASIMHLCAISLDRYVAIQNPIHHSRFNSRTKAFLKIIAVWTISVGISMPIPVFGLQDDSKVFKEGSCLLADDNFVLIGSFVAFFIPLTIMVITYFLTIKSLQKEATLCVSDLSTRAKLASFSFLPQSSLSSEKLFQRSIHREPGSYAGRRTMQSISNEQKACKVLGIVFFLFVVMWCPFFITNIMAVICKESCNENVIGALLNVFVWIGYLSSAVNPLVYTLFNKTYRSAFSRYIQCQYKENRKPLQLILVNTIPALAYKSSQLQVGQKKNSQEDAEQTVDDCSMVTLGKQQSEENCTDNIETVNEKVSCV
Chain of Voltage-gated inwardly rectifying potassium channel KCNH2 (Q12809 whole entry): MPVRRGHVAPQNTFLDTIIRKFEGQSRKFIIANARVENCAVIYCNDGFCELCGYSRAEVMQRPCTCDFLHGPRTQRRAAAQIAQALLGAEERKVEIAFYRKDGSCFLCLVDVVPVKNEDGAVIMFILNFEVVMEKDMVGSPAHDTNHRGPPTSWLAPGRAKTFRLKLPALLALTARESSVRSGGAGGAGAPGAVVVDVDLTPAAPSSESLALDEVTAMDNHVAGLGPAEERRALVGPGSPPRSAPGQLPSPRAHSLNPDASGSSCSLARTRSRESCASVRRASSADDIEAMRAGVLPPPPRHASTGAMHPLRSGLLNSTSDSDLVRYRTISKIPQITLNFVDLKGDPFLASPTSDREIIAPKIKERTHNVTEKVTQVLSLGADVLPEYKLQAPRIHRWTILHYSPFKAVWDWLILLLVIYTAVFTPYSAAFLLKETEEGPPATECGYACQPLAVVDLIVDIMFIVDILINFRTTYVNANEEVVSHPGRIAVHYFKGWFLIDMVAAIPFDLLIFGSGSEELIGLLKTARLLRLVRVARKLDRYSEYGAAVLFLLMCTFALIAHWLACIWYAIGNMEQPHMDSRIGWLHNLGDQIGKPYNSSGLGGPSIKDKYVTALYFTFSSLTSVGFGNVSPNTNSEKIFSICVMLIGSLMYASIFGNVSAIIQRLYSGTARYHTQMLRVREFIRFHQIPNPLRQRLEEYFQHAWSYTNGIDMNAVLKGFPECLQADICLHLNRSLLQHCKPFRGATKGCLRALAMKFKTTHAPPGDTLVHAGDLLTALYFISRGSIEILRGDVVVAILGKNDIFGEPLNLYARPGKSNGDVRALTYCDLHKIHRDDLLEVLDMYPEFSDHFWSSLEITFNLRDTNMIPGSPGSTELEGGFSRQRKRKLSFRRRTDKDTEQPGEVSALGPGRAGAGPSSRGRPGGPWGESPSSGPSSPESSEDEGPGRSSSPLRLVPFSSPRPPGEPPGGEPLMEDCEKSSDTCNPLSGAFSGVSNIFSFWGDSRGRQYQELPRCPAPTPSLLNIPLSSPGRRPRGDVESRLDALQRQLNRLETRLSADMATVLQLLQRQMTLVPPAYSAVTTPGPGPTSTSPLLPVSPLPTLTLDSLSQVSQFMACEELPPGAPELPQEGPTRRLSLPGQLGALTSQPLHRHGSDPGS
Chain of Histamine H1 receptor (P35367 whole entry): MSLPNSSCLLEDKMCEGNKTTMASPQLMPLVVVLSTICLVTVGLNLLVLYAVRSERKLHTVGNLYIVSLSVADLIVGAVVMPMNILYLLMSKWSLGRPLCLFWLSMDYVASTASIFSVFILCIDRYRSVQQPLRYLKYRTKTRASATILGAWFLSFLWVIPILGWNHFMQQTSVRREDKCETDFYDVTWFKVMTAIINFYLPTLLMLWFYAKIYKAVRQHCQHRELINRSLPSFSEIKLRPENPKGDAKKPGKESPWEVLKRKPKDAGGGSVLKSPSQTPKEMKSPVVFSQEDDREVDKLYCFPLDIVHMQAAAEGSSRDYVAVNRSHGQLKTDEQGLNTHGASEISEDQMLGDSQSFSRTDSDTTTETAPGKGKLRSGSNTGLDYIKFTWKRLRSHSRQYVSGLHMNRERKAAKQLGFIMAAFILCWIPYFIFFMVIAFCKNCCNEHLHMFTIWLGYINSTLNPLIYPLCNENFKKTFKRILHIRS

With `CCCN1CCOC(c2ccc(O)c(CO)c2)C1` (stereo not given) the EC50 [1] was greater than 1 µM.
Work on `CC(C)(C)NCC(O)c1cc(O)cc(O)c1` (stereo not given) [TERBUTALINE] yielded a clearance [2] of 3.1 mL/min/kg.
For `CCCN1CCOC(c2ccc(O)c(N)c2)C1` (stereo not given), the EC50 [1] was 0.04 µM.
For `COCCN1CCOC(c2cccc(O)c2)C1` (stereo not given), the EC50 [3] was greater than 10 µM and the EC50 [1] was greater than 3 µM.
`CCCN1CCOC(c2cccc(C#N)c2)C1` (stereo not given) gave an EC50 [1] greater than 1 µM.
`CCCN1CCOC(c2cccc(OC)c2)C1` (stereo not given) gave an EC50 [3] greater than 10 µM and an EC50 [1] greater than 1 µM.
Work on `CCCN1CCO[C@H](c2cccc(O)c2)C1` yielded a bioavailability [4] of 20%, an Activity [5] of 16% and a half-life [6] of 61 min. The Ki [7] was greater than 4 µM, the Activity [8] was “Non-toxic” and the solubility [9] was greater than 1000 mg/mL. For the same compound, the half-life [10] was 18 min, the Ki [11] was greater than 1 µM and the Activity [12] was “inactive”. It also gave a Tmax [13] of 5 min, a pKa [14] of 7.4 and an Activity [15] of 95%. For the same compound, the logD [16] was 1, the fraction unbound [17] was 0.59 and the IC50 [18] was greater than 10 µM. It also gave a Ki [19] of 0.97 µM, a bioavailability [20] of 33% and a Ki [21] greater than 1 µM. For the same compound, the fraction unbound [22] was 0.35, the Tmax [23] was 5 min and the ED50 [24] was 0.0002 µM. It also gave an EC50 [3] greater than 10 µM, an IC50 [25] greater than 20 µM and an EC50 [1] of 0.008 µM. For the same compound, the Emax [1] was greater than 90%, the Activity [26] was “Non-toxic” and the half-life [27] was 18 min. The Activity [28] was “Non-toxic”, the half-life [29] was 28 min and the Papp at 1 µM [30] was 38 ×10⁻⁶ cm/s. The half-life [31] was 96 min, the Ki [32] was greater than 1 µM and the IC50 [33] was greater than 10 µM. It also gave a Ki [34] greater than 2 µM and a fraction unbound [35] of 0.24.
Work on `CCCN1CCOC(c2cccc(OC(F)(F)F)c2)C1` (stereo not given) yielded an EC50 [3] greater than 1 µM and an EC50 [1] greater than 1 µM.
Work on `CC(=O)NCCCCN1CCOC(c2cccc(O)c2)C1` (stereo not given) yielded an EC50 [3] greater than 10 µM and an EC50 [1] greater than 10 µM.
In the case of `CCCN1CCOC(c2cccc(NS(C)(=O)=O)c2)C1` (stereo not given), the EC50 [3] is reported as greater than 1 µM and the EC50 [1] is reported as greater than 1 µM.
`CCCN1CCOC(c2cc(O)cc(O)c2)C1` (stereo not given) gave an EC50 [1] of 0.037 µM.
